According to paper PMC5377441 (International Journal for Parasitology: Drugs and Drug …, 2017):
pEC50: −log10 of the molar value. Where two headings read alike, the source gives them in different places.

What was measured:
[1] = test system: adult T. muris; conditions: serial dilution, 72 h; ref Keiser et al., 2013; cited from earlier work
[2] = type: in vivo, C57BL/10 mice
[3] = test system: T. muris; test: Drug uptake by T. muris in vivo; parameters: species or system Trichuris muris in C57BL/10 mice
[4] = oral 100 mg/kg, rats; ref Cowan et al., 2016; cited from earlier work
[5] = test system: T. muris; test: In vitro drug uptake and elimination by T. muris; type: in vitro ADME, Trichuris muris
[6] = test system: T. muris; conditions: oral 10 mg/kg; ref Keiser et al., 2013; cited from earlier work
[7] = test system: H. polygyrus; test: In vitro drug uptake and elimination by H. polygyrus; type: in vitro ADME, Heligmosomoides polygyrus; conditions: 24 h
[8] = test system: adult H. polygyrus; test: In vitro drug activity against adult H. polygyrus, phenotypic readout; type: cell-based, Heligmosomoides polygyrus; conditions: 200 μM, 72 h
How it was run: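 Adult H. polygyrus were dissected from NMRI mice from ten days post-infection onward. Four worms per drug were incubated in 2 ml at 200 μM for 72 h, with DMSO-matched worms as controls. Motility, transparency and morphology were scored from 3 (normal) to 0 (highly impaired or dead). Runs were done in duplicate and repeated once.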

In the case of `CN1CCCN=C1/C=C/c1cccc(O)c1` [Oxantel pamoate, oxantel pamoate], the pEC50 [1] is given as 5.40.
For `CN1CCCN=C1/C=C/c1cccc(O)c1.O=C(O)c1cc2ccccc2c(Cc2c(O)c(C(=O)O)cc3ccccc23)c1O` [Oxantel pamoate, oxantel pamoate], the “oxantel pamoate in the large intestine” value ([2]; intraperitoneal 50 mg/kg, 2 h) was 7 µmol/g, the “oxantel pamoate in the mucosal tissue of the large intestine” value ([2]; intraperitoneal 50 mg/kg, 2 h) was 17 µmol/g and the “oxantel pamoate in the mucosal tissue of the small intestine” value ([2]; intraperitoneal 50 mg/kg, 2 h) was 2 µmol/g. For the same molecule, the “oxantel pamoate in the small intestine” value ([2]; intraperitoneal 50 mg/kg, 2 h) was 7 µmol/g, the “oxantel pamoate in the stomach” value ([2]; intraperitoneal 50 mg/kg, 2 h) was 5 µmol/g and the “oxantel pamoate plasma level” value ([2]; intraperitoneal 50 mg/kg, 2 h, below the LLOQ) was 0.21 µM. For the same molecule, the “plasma concentration of the administered drug” value ([2]; oral 100 mg/kg, 2-8 h (all times)) was < 700 nM, the “administered drug in the small intestinal mucosa” value ([2]; oral 100 mg/kg, 5 and 8 h) was 2 µmol/g and the “administered drug in the large intestine” value ([2]; oral 100 mg/kg, 2 h) was 6 µmol/g. The “administered drug in the mucosa of the small intestine” value ([2]; oral 100 mg/kg, 2 h) was 31 µmol/g, the “administered drug in the small intestine” value ([2]; oral 100 mg/kg, 2 h) was 1951 µmol/g and the “administered drug in the stomach” value ([2]; oral 100 mg/kg, 2 h) was 5278 µmol/g. For the same molecule, the “administered drug in the large intestine” value ([2]; oral 100 mg/kg, 5 h) was 359 µmol/g, the “administered drug in the small intestine” value ([2]; oral 100 mg/kg, 5 h) was 54 µmol/g and the “administered drug in the stomach” value ([2]; oral 100 mg/kg, 5 h) was 302 µmol/g. The “administered drug in the large intestine” value ([2]; oral 100 mg/kg, 8 h) was 110 µmol/g, the “administered drug in the small intestine” value ([2]; oral 100 mg/kg, 8 h) was 61 µmol/g and the “administered drug in the stomach” value ([2]; oral 100 mg/kg, 8 h) was 364 µmol/g. For the same molecule, the “drug quantity in worms, maximum” value ([3]; in vivo) was ≤ 34 nmol per ten T. muris, the “oxantel pamoate in worms” value ([3]; intraperitoneal 50 mg/kg, 2 h) was “no compound could be quantified” and the “oxantel pamoate in worms” value ([3]; oral 100 mg/kg, 5 h) was 34 nmol/10 worms. The “oxantel pamoate in worms” value ([3]; oral 100 mg/kg, 8 h) was 22 nmol/10 worms, the “oxantel pamoate in plasma” value [4] was “could not quantify” and the “time after which uptake ceased” value ([5]; exposure at 25 μM) was 8 h. It also gave an OxP in worms ([5]; incubation at 5 μM, 24 h) of 13 ± 9 nmol/10 worms, an OxP in worms ([5]; incubation at 10 μM, 24 h) of 27 ± 9 nmol/10 worms and an OxP in worms ([5]; incubation at 25 μM, 24 h) of 65 ± 5 nmol/10 worms. The OxP in worms ([5]; incubation at 50 μM, 24 h) was 155 ± 41 nmol/10 worms, the OxP in worms ([5]; incubation at 75 μM, 24 h) was 169 ± 24 nmol/10 worms and the OxP in worms ([5]; incubation at 100 μM, 24 h) was 197 ± 46 nmol/10 worms. The Worm burden reduction [6] was 93% [10 mg/kg] ^c.
In the case of `CCCS(=O)(=O)c1ccc2nc(NC(=O)OC)[nH]c2c1` [Albendazole sulfone, albendazole sulfone], the “albendazole sulfoxide detected in worms” value ([7]; incubation 5 to 100 μM, range or mean over the concentrations) was 15 nmol/10 worms, the “albendazole sulfone detected in worms” value ([7]; incubation 5 to 100 μM, range, mean or maximum over the concentrations) was 33 nmol/10 worms and the ABZSO2 in worms ([7]; incubation at 5 μM) was 33 ± 10 nmol/10 worms. It also gave an ABZSO in medium ([7]; incubation at 5 μM) of 0.2 ± 0.1 µM, an ABZSO in worms ([7]; incubation at 5 μM) of 19 ± 10 nmol/10 worms and an ABZSO2 in worms ([7]; incubation at 10 μM) of 51 ± 23 nmol/10 worms. For the same molecule, the ABZSO in medium ([7]; incubation at 10 μM) was 0.2 ± 0.1 µM, the ABZSO in worms ([7]; incubation at 10 μM) was 19 ± 3 nmol/10 worms and the ABZSO2 in worms ([7]; incubation at 25 μM) was 23 ± 8 nmol/10 worms. For the same molecule, the ABZSO in medium ([7]; incubation at 25 μM) was 0.4 ± 0.0 µM, the ABZSO in worms ([7]; incubation at 25 μM) was 13 ± 11 nmol/10 worms and the ABZSO2 in worms ([7]; incubation at 50 μM) was 30 ± 20 nmol/10 worms. For the same molecule, the ABZSO in medium ([7]; incubation at 50 μM) was 0.3 ± 0.0 µM, the ABZSO in worms ([7]; incubation at 50 μM) was 9 ± 5 nmol/10 worms and the ABZSO2 in worms ([7]; incubation at 75 μM) was 31 ± 8 nmol/10 worms. For the same molecule, the ABZSO in medium ([7]; incubation at 75 μM) was 0.3 ± 0.0 µM, the ABZSO in worms ([7]; incubation at 75 μM) was 16 ± 11 nmol/10 worms and the ABZSO2 in worms ([7]; incubation at 100 μM) was 33 ± 21 nmol/10 worms. For the same molecule, the ABZSO in medium ([7]; incubation at 100 μM) was 0.2 ± 0.0 µM, the ABZSO in worms ([7]; incubation at 100 μM) was 16 ± 8 nmol/10 worms and the “albendazole in the parasite and the culture medium” value ([5]; incubation 5-100 μM, 24 h) was “neither detected”. The “albendazole sulfoxide in the parasite and the culture medium” value ([5]; incubation 5-100 μM, 24 h) was “neither detected”, the ABZSO2 in worms ([5]; incubation at 5 μM, 24 h) was 122 ± 45 nmol/10 worms and the ABZSO2 in worms ([5]; incubation at 10 μM, 24 h) was 185 ± 55 nmol/10 worms. For the same molecule, the ABZSO2 in worms ([5]; incubation at 25 μM, 24 h) was 421 ± 171 nmol/10 worms, the ABZSO2 in worms ([5]; incubation at 50 μM, 24 h) was 780 ± 258 nmol/10 worms and the ABZSO2 in worms ([5]; incubation at 75 μM, 24 h) was 1127 ± 451 nmol/10 worms. The ABZSO2 in worms ([5]; incubation at 100 μM, 24 h) was 1348 ± 447 nmol/10 worms, the “Drug effect (reduction of parasite viability)” value [8] was 40% [200 μM] and the “Drug effect (reduction of parasite viability)” value ([8]; listed as albendazole sulfone) was 40%.
